For data set [1], the target named is T1, PqsR (Pseudomonas aeruginosa, UniProt Q9I4X0).
T1 sequence (Q9I4X0 1-332): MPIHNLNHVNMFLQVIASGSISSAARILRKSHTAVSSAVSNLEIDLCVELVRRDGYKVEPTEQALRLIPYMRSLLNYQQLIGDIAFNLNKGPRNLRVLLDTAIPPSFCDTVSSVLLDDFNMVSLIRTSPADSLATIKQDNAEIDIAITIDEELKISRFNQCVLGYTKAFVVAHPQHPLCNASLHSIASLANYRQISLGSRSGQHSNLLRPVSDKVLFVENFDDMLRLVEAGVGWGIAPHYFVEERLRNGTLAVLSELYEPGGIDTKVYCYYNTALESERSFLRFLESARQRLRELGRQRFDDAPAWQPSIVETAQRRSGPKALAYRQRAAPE
In words: 10 μM spot test in the PAO1-L mCTX:PpqsA-lux bioreporter. The data set is classed as cell-based, Pseudomonas aeruginosa PAO1-L. Conditions: 10 μM ligand concentration. Put shortly: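 Single-concentration screen of the PAO1-L mCTX:PpqsA-lux strain in LB. The reporter was grown overnight at 37 °C to OD600 2.0–3.0 and diluted to OD600 0.02. A 20 μM compound solution in LB was mixed 1:1 with the cells (final 10 μM) in at least three wells. OD600 and luminescence were read every 30 min at 37 °C over 24 h. Activity (luminescence/OD600) was taken at the luminescence peak and compared with the DMSO control.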

The target in data set [2] is T1, PqsR. The data set can be described thus: PqsR bioreporter assay. The settings on record: for activity: read-out: IC50 value in PAO1-L. The data set is classed as cell-based, Pseudomonas aeruginosa PAO1-L. In a few lines:
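Dose-response of the PAO1-L mCTX:PpqsA-lux reporter. Ten compound concentrations in LB came from two tenfold dilution series and were mixed 1:1 with PAO1-L diluted to OD600 0.02, giving final 31.6 μM to 1 nM, in triplicate. The plate was kinetically read at 37 °C over 24 h for OD600 and luminescence every 30 min. Values were taken at the luminescence peak (8–9 h), and log concentration was plotted against RLU/OD600.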
In general terms: In a reporter assay the amount or activity of a reporter protein is the signal.

The nature of data set [3]: Solubility in the cytotoxicity test buffer. Format: physicochemical. The settings on record: this concentration = 100 μM.
The subject of data set [4] is A549 lung epithelial cells. The data set can be described thus: Cytotoxicity. The data set is classed as cell-based, human. Conditions: 0.1 to 100 μM, 16 h.

Each structure is given as a SMILES string. Entries after “also recorded” stand apart in the source; their conditions may differ.

Turning to `CC(C)c1noc(Cn2cnc3ccc(Cl)cc3c2=O)n1` [Compound 7], the “activity when screened at 10 μM (in words)” value (“activity when screened” for short) on PqsR [1] is “inactive; also recorded: inactivity”.

Turning to `Cc1nc(Cn2cnc3ccc(Cl)cc3c2=O)cs1` [Compound 8, 6-Chloro-3-((2-methylthiazol-4-yl)methyl)quinazolin-4(3H)-one], the activity at PqsR [2] was greater than 50%.

With `O=c1c2cc(Cl)ccc2ncn1Cc1csc(C(F)(F)F)n1` [Compound 9, 6-Chloro-3-((2-(trifluoromethyl)thiazol-4-yl)methyl)quinazolin-4(3H)-one], at PqsR [2], the activity is greater than 50%.

As for `CCc1nc(Cn2cnc3ccc(Cl)cc3c2=O)cs1` [Compound 10, 6-Chloro-3-((2-ethylthiazol-4-yl)methyl)quinazolin-4(3H)-one], the activity on PqsR [2] is greater than 50%.

For `N#CCc1nc(Cn2cnc3ccc(Cl)cc3c2=O)cs1` [Compound 11, 2-(4-((6-Chloro-4-oxoquinazolin-3(4H)-yl)methyl)thiazol-2-yl)acetonitrile], on PqsR [2], the activity was greater than 50%.

As to `CC(C)(C)c1nc(Cn2cnc3ccc(Cl)cc3c2=O)cs1` [Compound 12, 3-((2-(Tert-butyl)thiazol-4-yl)methyl)-6-chloroquinazolin-4(3H)-one], the “activity in PAO1-L compared with 32” value at PqsR [2] (ratio of IC50 values, strain PAO1-L) was “seven-fold stronger activity”.

`CCCCCc1nc(Cn2cnc3ccc(Cl)cc3c2=O)cs1` [Compound 18, 6-Chloro-3-((2-pentylthiazol-4-yl)methyl)quinazolin-4(3H)-one]: the “solubility in the test buffer” value in data set [3] was “neither compound was fully soluble above this concentration”. The “cytotoxic concentration (no significant toxicity up to; LD50 not reached)” value in data set [4] was greater than 100 µM.

As for `CCCCCCc1nc(Cn2cnc3ccc(Cl)cc3c2=O)cs1` [Compound 19, 6-Chloro-3-((2-hexylthiazol-4-yl)methyl)quinazolin-4(3H)-one], the “solubility in the test buffer” value in data set [3] is “neither compound was fully soluble above this concentration”. Moreover, the “cytotoxic concentration (no significant toxicity up to; LD50 not reached)” value in data set [4] is greater than 100 µM.

Regarding `O=c1c2cc(Cl)ccc2ncn1Cc1csc(-c2ccc([N+](=O)[O-])cc2)n1` [Compound 23, 6-Chloro-3-((2-(4-nitrophenyl)thiazol-4-yl)methyl)quinazolin-4(3H)-one], the “activity when screened” value on PqsR [1] was “inactive”. Further, the activity on PqsR [2] was greater than 50%.

Consider `COCCNc1nc(Cn2cnc3ccc(Cl)cc3c2=O)cs1` [Compound 24, 6-Chloro-3-((2-((2-methoxyethyl)amino)thiazol-4-yl)methyl)quinazolin-4(3H)-one], for which the “activity when screened” value at PqsR [1] is given as “no inhibition”. At PqsR [2], the activity was greater than 50%.

Take `NC(N)=Nc1nc(Cn2cnc3ccc(Cl)cc3c2=O)cs1` [Compound 26, 2-(4-((6-Chloro-4-oxoquinazolin-3(4H)-yl)methyl)thiazol-2-yl)guanidine]: the “activity when screened” value at PqsR [1] was “inactive”. For the same compound, the activity on PqsR [2] is greater than 50%.

In the case of `CC1CCN(c2ncc(Cn3cnc4ccc(Cl)cc4c3=O)s2)CC1` [Compound 27, 6-Chloro-3-((2-(4-methylpiperidin-1-yl)thiazol-5-yl)methyl)quinazolin-4-(3H)-one], the activity on PqsR [2] is greater than 50%.

Turning to `O=c1c2cc(Cl)ccc2ncn1Cc1cnc(NC2CCCCC2)s1` [Compound 28, 6-Chloro-3-((2-(cyclohexylamino)thiazol-5-yl)methyl)quinazolin-4-(3H)-one], the activity at PqsR [2] was greater than 50%.

Consider `CN(CCO)c1ncc(Cn2cnc3ccc(Cl)cc3c2=O)s1` [Compound 29, 6-Chloro-3-((2-(2-hydroxyethyl(methyl)amino)thiazol-5-yl)methyl)quinazolin-4-(3H)-one], for which the activity at PqsR [2] is greater than 50%.

As to `CCCCNc1ncc(Cn2cnc3ccc(Cl)cc3c2=O)s1` [Compound 30, 3-((2-(Butylamino)thiazol-5-yl)methyl)-6-chloroquinazolin-4(3H)-one], the activity at PqsR [2] is greater than 50%.

For the compound `COCCNc1ncc(Cn2cnc3ccc(Cl)cc3c2=O)s1` [Compound 31, 6-Chloro-3-((2-((2-methoxyethyl)amino)thiazol-5-yl)methyl)quinazolin-4-(3H)-one], the activity on PqsR [2] is greater than 50%.

With `CCCCCc1nc(Cn2cnc3cc(Cl)ccc3c2=O)cs1` [Compound 33, 7-Chloro-3-((2-pentylthiazol-4-yl)methyl)quinazolin-4(3H)-one], the “activity when screened” value at PqsR [1] was “inactive”. Further, on PqsR [2], the activity is greater than 50%.

With `O=c1c2cc(Cl)ccc2ncn1Cc1cnc(Cl)s1` [Compound 34, 6-Chloro-3-((2-chlorothiazol-5-yl)methyl)quinazolin-4(3H)-one], the activity on PqsR [2] was greater than 50%.

As to `CC(C)c1ncc(Cn2cnc3ccc(Cl)cc3c2=O)s1` [Compound 35, 6-Chloro-3-((2-isopropylthiazol-5-yl)methyl)quinazolin-4(3H)-one], the “activity when screened” value on PqsR [1] is “inactive; also recorded: inactivity”. In addition, the activity at PqsR [2] was greater than 50%.

The values above are taken from publication PMC7684530 (European Journal of Medicinal Chemistry, 2020).
